EBV gp42 block: Epstein-Barr virus gp42 inhibitors, primary screen, biochemical, uHTS, fluorescence polarization | inhibition, % (tested at 21.74 µM) | hit rate 0.42% among 220,000 | Fluorescence polarization binding assay, mP read-out | Glycoprotein 42 (Epstein-Barr virus (strain AG876)), Q1HVG2; in the data active = inhibition above about 50%
Target sequence (Q1HVG2 whole entry, looked up): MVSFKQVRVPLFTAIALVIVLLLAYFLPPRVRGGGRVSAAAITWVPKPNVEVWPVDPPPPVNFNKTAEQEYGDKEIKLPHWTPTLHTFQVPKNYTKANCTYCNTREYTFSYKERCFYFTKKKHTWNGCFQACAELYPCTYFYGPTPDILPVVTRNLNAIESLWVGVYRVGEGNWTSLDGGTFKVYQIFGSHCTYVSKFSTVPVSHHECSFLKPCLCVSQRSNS
RanGTP-Impb inh: inhibitors of RanGTP-importin-beta interaction, primary screen, biochemical, FRET, CFP-Ran, YFP-importin-beta, homogeneous | Ran GTPase (GTP-bound) - importin-beta complex | cell-free CFP-Ran/YFP-importin-beta FRET ratio | inhibition, % (no concentration beside the values) | hit rate 1.1% among 300,000;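 active = more than half of the replicate wells show a fall in the fluorescence ratio signal beyond about 16%, limit read from the data, passing the limit was not always enough; inconclusive = exactly half of the replicate wells pass the set limit; inactive = fewer than half of replicates pass the limit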
Runt-CBFb FRET: inhibitors of RUNX1 Runt–CBFb binding, primary screen, biochemical, FRET, Cerulean-Runt, Venus-CBFb, uHTS. hit rate 0.46% among 220,000. Runt-related transcription factor 1 (Homo sapiens) + Core-binding factor subunit beta …. inhibition, % at 20 µM. Cerulean-Runt/Venus-CBFb FRET ratio 530/480, 1 h. AID 1496, 2009;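 active = inhibition over about 50% at 20 µM in the single-dose screen, limit read from the data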
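Measured by: fluorescence energy transfer, 422 nm excitation, 530/480 nm emission; test system: Cerulean-tagged RUNX1 Runt domain (FRET donor) fusion protein; buffer or medium: Tris pH 7.5 buffer with BSA; compound: one dose, 20 µM compound, 1% DMSO; times: two 1 h room-temperature incubations shielded from light; benchmarks: unlabeled CBFb 5 µM, positive control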
LANA-H2A inh: blockers of LANA interaction with H2A/H2B – biochemical, FP readout, HTS, primary screen; Protein LANA1 (Human herpesvirus 8 type P (isolate GK18)), Q9QR71; cell-free LANA-H2A/H2B peptide, fluorescence polarization; inhibition, % (concentration not given with the values); hit rate 0.6% among 320,000; in the data active = inhibition mostly above about 10%, no sharp cut-off; inactive = mostly below about 6.7%
Runt-SMMHC FRET: inhibitors of RUNX1 Runt–CBFb-SMMHC binding, primary screen, biochemical, FRET, Cerulean-Runt, Venus-CBFb-SMMHC, uHTS | Cerulean-Runt/Venus-CBFb-SMMHC FRET ratio 530/480, 1 h | inhibition, % at 20 µM | hit rate 0.74% among 220,000;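 active = mean inhibition across duplicate retests at 20 µM reaching about 50%, limit read from the data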;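 also: inhibitors lower the FRET ratio by blocking Runt binding to CBFb-SMMHC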
MEX-5 binding: MEX-5 zinc finger RNA-binding disruptors – biochemical, C. elegans, fluorescence polarization, MLPCN library, primary screen; hit rate 0.38% among 300,000; AID 1832, 2009; Zinc finger protein mex-5 (Caenorhabditis elegans), Q9XUB2; activity score (negative = inhibition of binding), % at 10 µM; MEX-5/FITC-TCR2 RNA binding; stronger effect = lower value;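 active = inhibition past about -25% in most replicates, and total fluorescence under double the plate's negative control median, limit read from the data; inconclusive = replicates evenly split on the limit, or fluorescence at least double controls; inactive = too little inhibition in most replicates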
Target sequence (Q9XUB2 whole entry, looked up): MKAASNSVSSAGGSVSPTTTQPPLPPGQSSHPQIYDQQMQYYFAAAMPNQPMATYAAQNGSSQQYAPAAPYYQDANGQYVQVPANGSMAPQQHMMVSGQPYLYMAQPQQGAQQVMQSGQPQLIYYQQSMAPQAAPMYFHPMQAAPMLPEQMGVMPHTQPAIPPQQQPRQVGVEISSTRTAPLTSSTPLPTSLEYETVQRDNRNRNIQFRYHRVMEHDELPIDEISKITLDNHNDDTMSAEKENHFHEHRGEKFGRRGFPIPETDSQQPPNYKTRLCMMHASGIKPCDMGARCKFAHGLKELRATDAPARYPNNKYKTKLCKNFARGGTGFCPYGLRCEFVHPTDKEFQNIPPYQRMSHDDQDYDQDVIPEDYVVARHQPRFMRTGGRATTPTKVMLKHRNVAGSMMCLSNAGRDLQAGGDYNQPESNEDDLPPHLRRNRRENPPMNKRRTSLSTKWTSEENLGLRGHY
Numbers stand for hits; i = inactive; ? = inconclusive; nt = not tested or not shown; + = active, no number. Shown are actives, neighbours in structure and some others; about 2.4% of the full set was active somewhere.

SMILES | EBV gp42 block | RanGTP-Impb inh | Runt-CBFb FRET | LANA-H2A inh | Runt-SMMHC FRET | MEX-5 binding
CCCCC(=O)NCCc1ccc(OC)cc1 | i | i | i | i | i | i
COC(OC)c1ccnc(-c2ccc(OC(=O)c3ccccc3)cc2)n1 | i | ? | i | i | i | i
CCC(C)(C)NC(=O)C(c1cccn1C)N(C(=O)Cn1nnc2ccccc21)c1ccc(OC)cc1 (stereo not drawn) | i | i | i | i | i | -29.1
Cc1cccc(C)c1NC(=O)CN(C)C(=O)c1ccc(NS(=O)(=O)c2ccc3[nH]c(=O)[nH]c3c2)cc1 | nt | i | nt | nt | nt | i
COc1ccc(N2CCN(C(=O)CSc3nc4nc(C)cc(C)n4n3)CC2)cc1 | nt | nt | nt | 37 | nt | nt
C=CCn1c(=N)c(C(=O)NCCCOC)cc2c(=O)n3cccc(C)c3nc21 | i | + | i | i | 61.3 | i
Cc1ccnc(NS(=O)(=O)c2ccc(NC(=O)CCc3ccccc3)cc2)n1 | nt | i | nt | i | nt | i
N#Cc1c(NC(=S)NC(=O)c2ccccc2)sc2c1CCN(CCc1ccccc1)C2 | i | 157 | i | i | 82 | i
C=C(C)Cc1c(C)c(C#N)c2[nH]c3ccccc3n2c1=O | nt | 41.9 | nt | i | nt | i
CCOC(=O)CN=C/C(C(C)=O)=C(/C)O | i | 63 | i | i | i | i
CCc1cc(=S)n2c([nH]c3ccccc32)c1C#N | i | i | i | i | i | i
O=C(NCCCN1CCCC1)Nc1cccc2ccccc12 | i | i | i | 14.4 | i | i
CC(C)OC(=O)c1c2nc3ccccc3nc2n2c1[nH]c(=O)c1ccccc12 | i | i | i | i | 62 | i
Cc1ccc(S(=O)(=O)CCC(=O)OCC(=O)NC(C)c2ccc(F)cc2)cc1 (stereo not drawn) | nt | nt | nt | i | nt | nt
Oc1ccc(O)c2c1C1c3ccccc3C2c2ccccc21 | nt | i | nt | i | nt | i
CCCCn1c(O)c(N=Nc2ccccc2O)c2ccccc21 | nt | nt | nt | i | nt | nt
CC(C)[C@@]1(c2ccc(Cl)cc2)ON(c2ccccc2C(F)(F)F)C1=O | nt | nt | nt | i | nt | nt
Cc1ccc(NC(=O)c2noc3c2CCCCC3)cc1 | i | i | i | 8.5 | i | i
CCCn1nc(NC(=O)c2ccco2)c2cc3ccc(C)cc3nc21 | nt | 57 | i | i | i | i
COc1ccccc1CN1CC(C(=O)NCc2ncccc2C)CCC1=O (stereo not drawn) | nt | i | nt | i | nt | i
Cc1ccc(C(=O)NCC(=O)NCCCc2ccccc2)cc1 | nt | i | nt | i | nt | i
COC(=O)C(C(C)C)N1CCc2c(C)nc3c(C#N)cnn3c21 (stereo not drawn) | i | i | i | 59.9 | i | i
CCOC(=O)c1c(=O)n(O)c2ccc(OC)cc2[n+]1[O-] | 69.3 | i | i | 81.7 | i | i
CCN1C(=O)CC(Sc2ccccc2C(=O)O)C1=O (stereo not drawn) | i | ? | i | i | i | i
C=CCn1c(CSCc2ccc(Cl)cc2Cl)nnc1SCC(=O)Nc1ccc(C(=O)O)cc1 | i | i | i | i | i | i
SMILES | EBV gp42 block | RanGTP-Impb inh | Runt-CBFb FRET | LANA-H2A inh | Runt-SMMHC FRET | MEX-5 binding
CCOC(=O)C1=C(CSc2nc(CC)c(C)cc2C#N)OC(N)=C(C#N)C1c1ccccc1 (stereo not drawn) | i | 22 | i | i | i | i
O=C(CNC(=O)N1CC(=O)Nc2ccccc21)Nc1ccc(F)c(Cl)c1 | nt | i | nt | i | nt | i
Cc1cccc(C(=O)N=c2c(C#N)cc3c(=O)n4cccc(C)c4nc3n2Cc2ccco2)c1 | i | 111.8 | 95.2 | i | nt | i
COC(=O)C1(Cc2ccccc2)NC(c2ccc(F)cc2)C2C(=O)N(C)C(=O)C21 (stereo not drawn) | i | i | i | i | i | i
CCCn1c(N)c(N(CCOC)C(=O)Cc2ccc(S(=O)(=O)N3CCOCC3)s2)c(=O)[nH]c1=O | nt | ? | nt | i | nt | -25.6
CCOc1cc(-c2ccc(N)c(OCC)c2)ccc1N | 145.5 | i | i | i | i | nt
CC(C)(C)c1csc(N(CCC#N)CCC#N)n1 | i | i | i | i | i | i
CCOC(=O)/C(C#N)=C/c1cc2ccccc2nc1N1CCCCC1 | 60 | i | i | i | i | -39
CCOc1ccc(S(=O)(=O)NCCC(=O)N(C)CC(=O)Nc2ccc(N3CCOCC3)cc2)cc1 | nt | i | nt | i | nt | i
O=C(OCCN1C(=O)c2cccc3c(N4CCOCC4)ccc(c23)C1=O)c1ccc(Cl)cc1Cl | 144 | i | i | 30 | i | ?
CC(C)(C)NC(=O)CSc1nnc(-c2ccncc2)n1Cc1ccccc1 | i | i | i | i | i | i
CCN(C[C@H]1N[C@@](CC)(C(=O)OC)[C@H]2C(=O)N(Cc3ccccc3)C(=O)[C@@H]12)S(=O)(=O)c1ccc(C)cc1 | nt | nt | nt | + | nt | nt
COC(=O)c1cn(CC(=O)Nc2ccc(F)cc2)c2ccccc12 | i | i | i | 12.1 | i | i
Cc1ccc(S(=O)(=O)CCC(=O)OCC(=O)NC(C)c2ccccc2)cc1 (stereo not drawn) | nt | nt | nt | 182.8 | nt | nt
Cc1ccc2oc(=O)c(/C=C(\O)c3ccco3)nc2c1 | i | i | i | 4.3 | i | i
COc1cccc(C2=CC(c3ccc(C)cc3)n3ncnc3N2)c1 (stereo not drawn) | i | i | i | i | i | i
COc1cc(-c2nc(=S)[nH][nH]2)cc(OC)c1OC | i | i | i | i | i | i
CCN(CC(=O)NCc1ccc(F)cc1)C(=O)CN1CCN(c2ccccc2OC)CC1 | nt | i | nt | i | nt | i
O=C(Nc1nccs1)NC(C(F)(F)F)C(F)(F)F | i | i | i | i | i | i
CC(C)CC(c1nnnn1Cc1ccc2c(c1)OCO2)N1CCC(C(N)=O)CC1 (stereo not drawn) | i | i | i | i | i | i
CCc1ccc(NS(=O)(=O)c2cc3[nH]c(=O)c(=O)[nH]c3cc2C)cc1 | nt | i | nt | i | nt | i
COC(=O)c1c(NC(=O)CCS(=O)(=O)c2ccccc2)sc2c1CCN(C)C2 | nt | 79 | nt | i | nt | i
O=C(CC1SC(N2CCOCC2)=NC1=O)Nc1ccc(Cl)c(C(F)(F)F)c1 (stereo not drawn) | nt | nt | nt | 21.8 | nt | nt
CCCS(=O)(=O)c1c(S(=O)(=O)CCC)c2cc(-c3ccncc3)ccn2c1C(=O)OC | i | i | i | i | 109 | i
O=C1NC(C(=O)O)=CC(c2cccc(Cl)c2Cl)N1 (stereo not drawn) | nt | nt | nt | i | nt | nt
C/C(=N/NC(=O)c1cc(-c2cccc([N+](=O)[O-])c2)n[nH]1)c1cccc(O)c1 | i | i | i | 14.8 | i | i
Cc1nnc(NC(=O)c2nn(CC(C)C)c(=O)c3ccccc23)s1 | i | i | i | i | i | i
CC(SCc1cc(=O)n2c([nH]c3ccccc32)c1C#N)C(=O)O (stereo not drawn) | i | i | i | i | i | i

Assay outcomes as filed in PubChem BioAssay.
